Assay results: ChEMBL document CHEMBL1129580, “Endogenous natriuretic factors. 5. Synthesis and biological activity of a natriuretic metabolite of diltiazem and its derivatives” (1996)

What was measured:
Rattus norvegicus [1] = assay: Diuretic effect was evaluated in the conscious female rat by natriuretic assay involving metabolic caging at dose 20 mg/kg; assay type: functional, Urine
In short: (§1)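 Rats housed singly in metabolic cages 1-2 days beforehand and acclimated to oral gavage with 3 mL/kg tap water; food and water withdrawn 2 h pre-test. Oral saline volume load, 25 mL/kg, then compound by gavage as 1% CMC suspension (1 mL/kg); 1% CMC vehicle control. Six rats per group. 5 h urine collected; volume, Na+, K+ measured. Outliers >2 SD removed; ANOVA, Scheffe F test.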

Rattus norvegicus [2] = assay: Natriuretic effect was evaluated in the conscious female rat by natriuretic assay involving metabolic caging at dose 30 mg/kg; assay type: functional; in short: as §1
Rattus norvegicus [3] = assay: Diuretic effect was evaluated in the conscious female rat by natriuretic assay involving metabolic caging at dose 30 mg/kg; assay type: functional, Urine; in short: as §1
Rattus norvegicus [4] = assay: Kaliuretic effect was evaluated in the conscious female rat by natriuretic assay involving metabolic caging at dose 30 mg/kg; assay type: functional; in short: as §1
Rattus norvegicus [5] = assay: Kaliuretic effect was evaluated in the conscious female rat by natriuretic assay involving metabolic caging at dose 20 mg/kg; assay type: functional; in short: as §1
Rattus norvegicus [6] = assay: Natriuretic effect was evaluated in the conscious female rat by natriuretic assay involving metabolic caging at dose 20 mg/kg; assay type: functional; in short: as §1
Rattus norvegicus [7] = assay: Diuretic effect was evaluated in the conscious female rat by natriuretic assay involving metabolic caging at dose 50 mg/kg; assay type: functional, Urine; in short: as §1
Rattus norvegicus [8] = assay: Kaliuretic effect was evaluated in the conscious female rat by natriuretic assay involving metabolic caging at dose 50 mg/kg; assay type: functional; in short: as §1
Rattus norvegicus [9] = assay: Natriuretic effect was evaluated in the conscious female rat by natriuretic assay involving metabolic caging at dose 10 mg/kg; assay type: functional; in short: as §1
Rattus norvegicus [10] = assay: Natriuretic effect was evaluated in the conscious female rat by natriuretic assay involving metabolic caging at dose 50 mg/kg; assay type: functional; in short: as §1
Rattus norvegicus [11] = assay: Diuretic effect was evaluated in the conscious female rat by natriuretic assay involving metabolic caging at dose 10 mg/kg; assay type: functional, Urine; in short: as §1
Rattus norvegicus [12] = assay: Kaliuretic effect was evaluated in the conscious female rat by natriuretic assay involving metabolic caging at dose 10 mg/kg; assay type: functional; in short: as §1
Rattus norvegicus [13] = assay: Natriuretic effect was evaluated in the conscious female rat by natriuretic assay involving metabolic caging at dose 5 mg/kg; assay type: functional; in short: as §1
Rattus norvegicus [14] = assay: Kaliuretic effect was evaluated in the conscious female rat by natriuretic assay involving metabolic caging at dose 5 mg/kg; assay type: functional; in short: as §1
Rattus norvegicus [15] = assay: Diuretic effect was evaluated in the conscious female rat by natriuretic assay involving metabolic caging at dose 5 mg/kg; assay type: functional, Urine; in short: as §1

| SMILES | Diuretic activity (Rattus norvegicus [1]) | Natriuretic activity (Rattus norvegicus [2]) | Diuretic activity (Rattus norvegicus [3]) | Kaliuretic activity (Rattus norvegicus [4]) | Kaliuretic activity (Rattus norvegicus [5]) | Natriuretic activity (Rattus norvegicus [6]) | Diuretic activity (Rattus norvegicus [7]) | Kaliuretic activity (Rattus norvegicus [8]) | Natriuretic activity (Rattus norvegicus [9]) | Natriuretic activity (Rattus norvegicus [10]) | Diuretic activity (Rattus norvegicus [11]) | Kaliuretic activity (Rattus norvegicus [12]) | Natriuretic activity (Rattus norvegicus [13]) | Kaliuretic activity (Rattus norvegicus [14]) | Diuretic activity (Rattus norvegicus [15]) |
| --- | --- | --- | --- | --- | --- | --- | --- | --- | --- | --- | --- | --- | --- | --- | --- |
| NS(=O)(=O)c1cc(C(=O)O)c(NCc2ccco2)cc1Cl [FUROSEMIDE] | 1.3 mL/g | <2.5 µM/g | 2.6 mL/g | <1.6 µM/g | <1.1 µM/g | <1.1 µM/g |  |  |  |  |  |  |  |  |  |
| COc1ccc([C@@H]2Sc3ccccc3N(CCOC(C)=O)C(=O)[C@@H]2OC(C)=O)cc1 |  |  |  |  |  |  | 1.3 mL/g | <0.7 µM/g | <1.35 µM/g | <1.55 µM/g | 1.3 mL/g | <0.95 µM/g |  |  |  |
| COc1ccc([C@@H]2Sc3ccccc3N(CCO)C[C@@H]2O)cc1 |  | <1.6 µM/g | 1.75 mL/g | <0.9 µM/g |  |  | 1.6 mL/g | 0.97 µM/g | <2 µM/g | <1.65 µM/g | 1.7 mL/g | <1 µM/g |  |  |  |
| COc1ccc([C@@H]2Sc3ccccc3N(CC(=O)O)C(=O)[C@@H]2OC(C)=O)cc1 | 1.75 mL/g | <2.1 µM/g | 2.25 mL/g | 1.2 µM/g | <1.08 µM/g | <1.55 µM/g | 2.1 mL/g | 1.25 µM/g | <2 µM/g | 1.7 µM/g | 1.92 mL/g | <0.9 µM/g |  |  |  |
| CCOC(=O)CN1C(=O)[C@H](O)[C@H](c2ccc(OC)cc2)Sc2ccccc21 |  | <1.6 µM/g | 1.5 mL/g | <0.75 µM/g |  |  | 1.3 mL/g | 1 µM/g | <2 µM/g | <1.25 µM/g | 1.7 mL/g | <1.1 µM/g |  |  |  |
| COc1ccc([C@@H]2Sc3ccccc3N(CC(=O)O)C(=O)[C@@H]2O)cc1 | 1.7 mL/g | <2.1 µM/g | 2.1 mL/g | 1.07 µM/g | 1.15 µM/g | <1.6 µM/g | 1.85 mL/g | 1.23 µM/g | <2 µM/g | <1.95 µM/g | 2 mL/g | 1.1 µM/g |  |  |  |
| COc1ccc([C@@H]2Sc3ccccc3N(CCO)C(=O)[C@@H]2OC(C)=O)cc1 | 1.28 mL/g |  |  |  | <0.67 µM/g | <1.35 µM/g |  |  | <1.25 µM/g |  | 1.3 mL/g | 0.7 µM/g |  |  |  |
| COc1ccc([C@@H]2Sc3ccccc3N(CCO)C(=O)[C@@H]2O)cc1 | 1.8 mL/g |  |  |  | <1.05 µM/g | <1.9 µM/g | 1.6 mL/g | <0.8 µM/g | <2.5 µM/g | <0.9 µM/g | 2.1 mL/g | 1.1 µM/g | <1.6 µM/g | 1 µM/g | 1.7 mL/g |
| COc1ccc([C@@H]2Sc3ccccc3N(CCN(C)C)C(=O)[C@@H]2OC(C)=O)cc1 [DILTIAZEM] | 1.8 mL/g |  |  |  | 0.7 µM/g | <1.6 µM/g |  |  | <1.4 µM/g |  | 1.6 mL/g | <0.8 µM/g |  |  |  |
